Data on 20 molecules can be found in ChEMBL document CHEMBL5104174, “Development of tumor-targeting aza-vesamicol derivatives with high affinity for sigma receptors for cancer theranostics” (RSC Med Chem, 2022).

A short description of data set [1]: Biodistribution in liver of Balb/c mouse xenografted with human DU-145 cells assessed as radioactivity at 37 kBq, iv and measured upto 24 hrs post-injection by gamma counter analysis. Format: ADME, organism-based. Conditions: in vivo; call rule not given here. In outline: (§1)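 About 5 × 10⁶ DU-145 cells injected sc into the right dorsum of 4-week-old male BALB/c nude mice. Sacrificed at 1 and 24 h. Gamma counting, expressed as % injected dose, mean ± SD.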
(A xenograft is tissue or cells of one species grown in another, often human tumour cells in immunodeficient mice.)

Data set [2] can be described thus: Biodistribution in lung of Balb/c mouse xenografted with human DU-145 cells assessed as radioactivity at 37 kBq, iv and measured upto 24 hrs post-injection by gamma counter analysis. Type of data set: ADME, organism-based. Conditions: in vivo. The method in brief:
as §1

Data set [3] in a line: Drug uptake in tumor of Balb/c mouse xenografted with human DU-145 cells assessed as radioactivity at 37 kBq, iv and measured upto 24 hrs post-injection by gamma counter analysis. Particulars: in vivo. Type of data set: ADME, organism-based, Neoplasm. In outline:
as §1

The nature of data set [4]: Biodistribution in kidney of Balb/c mouse xenografted with human DU-145 cells assessed as radioactivity at 37 kBq, iv and measured upto 24 hrs post-injection by gamma counter analysis. Particulars: in vivo. Type of data set: ADME, organism-based. The method in brief:
as §1

In data set [5] the target is Sigma non-opioid intracellular receptor 1 (Rattus norvegicus, UniProt Q9R0C9). Put plainly: Displacement of (+)-[3H]pentazocine from sigma-1 receptor in Sprague-Dawley rat cerebral membrane incubated for 90 mins by liquid scintillation counter analysis. Type of data set: cell membranes, Cerebrum.
The target of data set [6] is T1, Sigma intracellular receptor 2 (Rattus norvegicus, UniProt Q5U3Y7).
T1 sequence (Q5U3Y7 whole entry): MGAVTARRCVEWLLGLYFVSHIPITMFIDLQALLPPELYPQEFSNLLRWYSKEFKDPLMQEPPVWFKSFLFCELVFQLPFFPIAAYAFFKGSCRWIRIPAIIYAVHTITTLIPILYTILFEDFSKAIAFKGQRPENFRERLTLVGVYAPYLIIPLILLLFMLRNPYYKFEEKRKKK
Briefly: Displacement of [3H]DTG from sigma-2 receptor in Sprague-Dawley rat liver membrane incubated for 90 mins in presence of by liquid scintillation counter analysis (+)-pentazocine by liquid scintillation counter analysis. Type of data set: cell membranes.

Data set [7] is described as follows: Metabolic stability in mouse plasma assessed parent compound remaining at 74 to 93 kBq incubated for 24 hrs by RP-HPLC analysis. Format: ADME, cell-free. Conditions: dose 74-93 kBq, read-out: Stability. The method in brief: (§2)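 Ice-cold acetonitrile added, centrifuged 1700 g for 15 min at 4 °C, filtered 0.45 μm. Intact tracer measured by RP-HPLC; mean ± SD of three samples.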

A short description of data set [8]: Metabolic stability in mouse plasma assessed parent compound remaining at 74 to 93 kBq incubated for 1 hrs by RP-HPLC analysis. Type of data set: ADME, cell-free. Particulars: dose 74-93 kBq, read-out: Stability. The method in brief:
as §2

Data set [9] is described as follows: Biodistribution in ddY mouse blood assessed as blood clearance by measuring radioactivity at 18 to 33 kBq, iv […] and measured upto 24 hrs post-injection by gamma counter analysis. Type of data set: ADME, organism-based. Conditions: in vivo, dose 18-33 kBq. The method in brief:
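Male ddY mice, 6 weeks old, 28–30 g. Sacrificed at 10, 30 min, 1, 4, 8 and 24 h postinjection. Tissue radioactivity counted in a gamma counter.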

A short description of data set [10]: Biodistribution in ddY mouse neck assessed as radioactivity at 18 to 33 kBq, […] by gamma counter analysis. Format: ADME, organism-based. Conditions: in vivo, iv, dose 18-33 kBq.
Data set [11] can be described thus: Drug uptake in tumor of Balb/c mouse xenografted with human DU-145 cells assessed as radioactivity at 37 kBq, iv and measured after 1 hrs post-injection by gamma counter analysis. Type of data set: ADME, organism-based, Neoplasm. Conditions: in vivo. The method in brief:
as §1

Data set [12] in a line: 1-Octanol/PBS partition coefficient, logP of the compound at pH 7.4 by shake flask method. Type of data set: physicochemical. In outline:
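Radioiodinated tracer partitioned between 1-octanol and 0.1 M phosphate buffer pH 7.4 by shake-flask. Ratio of radioactivity in octanol to that in buffer, expressed as log P. Mean ± SD of four samples.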

Data set [13] can be described thus: Stability of the compound in pH 7.4 phosphate buffer assessed as parent compound remaining at 22 to 82 kBq incubated for 24 hrs by RP-HPLC analysis. Type of data set: physicochemical. Particulars: dose 22-82 kBq, read-out: Stability.
Data set [14] can be described thus: Drug uptake in human DU-145 cells assessed as radioactivity at 3.7 kBq incubated for 15 to 120 mins. Particulars: time 15-120 min. Type of data set: ADME, cell-based. In outline:
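DU-145 cells grown in RPMI 1640 with 10% FBS, seeded and pre-incubated 24 h. Washed with ice-cold PBS, lysed in 1 M NaOH, counted and normalized to BCA protein. Mean ± SD.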

Data set [15] is described as follows: Drug uptake in pancreas of Balb/c mouse xenografted with human DU-145 cells at 50 MBq, iv and measured after 24 hrs post-injection by SPECT/CT analysis. Type of data set: ADME, organism-based. Conditions: in vivo. The method in brief:
(§3)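 DU-145 sc xenografts in BALB/c nude mice. HPLC-purified 123I-tracer given iv, 50 MBq or 38 MBq per tracer. Small-animal SPECT/CT at 24 h postinjection, 0.8 mm voxels.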

Data set [16] in a line: Drug uptake in thyroid gland of Balb/c mouse xenografted with human DU-145 cells at 50 MBq, iv and measured after 24 hrs post-injection by SPECT/CT analysis. Type of data set: ADME, organism-based. Conditions: in vivo. In outline: as §3
The nature of data set [17]: Drug uptake in tumor of Balb/c mouse xenografted with human DU-145 cells at 50 MBq, iv and measured after 24 hrs post-injection by SPECT/CT analysis. Format: ADME, organism-based, Neoplasm. Particulars: in vivo. In outline:
as §3

Data set [18] is described as follows: Drug uptake in pancreas of Balb/c mouse xenografted with human DU-145 cells at 38 MBq, iv and measured after 24 hrs post-injection by SPECT/CT analysis. Format: ADME, organism-based. Particulars: in vivo. The method in brief:
as §3

Data set [19] is described as follows: Drug uptake in thyroid gland of Balb/c mouse xenografted with human DU-145 cells at 38 MBq, iv and measured after 24 hrs post-injection by SPECT/CT analysis. Format: ADME, organism-based. Conditions: in vivo. In outline: as §3
Data set [20] is described as follows: Drug uptake in tumor of Balb/c mouse xenografted with human DU-145 cells at 38 MBq, iv and measured after 24 hrs post-injection by SPECT/CT analysis. Format: ADME, organism-based, Neoplasm. Particulars: in vivo. The method in brief: as §3

Molecules are shown by their SMILES.

Chain of Sigma non-opioid intracellular receptor 1 (Q9R0C9 whole entry): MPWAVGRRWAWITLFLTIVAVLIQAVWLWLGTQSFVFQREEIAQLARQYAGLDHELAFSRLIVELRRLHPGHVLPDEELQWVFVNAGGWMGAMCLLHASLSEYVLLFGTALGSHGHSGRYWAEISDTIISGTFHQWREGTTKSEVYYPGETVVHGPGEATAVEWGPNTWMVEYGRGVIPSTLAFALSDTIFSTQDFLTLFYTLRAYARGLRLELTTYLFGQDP

`O[C@H]1CCCC[C@@H]1N1CCC(c2ccc([125I])cc2)CC1`: the Drug uptake entry in data set [1], in data set [2], in data set [3] and in data set [4] was “Active” each time.

As to `O[C@H]1CCCC[C@@H]1N1CCN(CCc2ccccc2Br)CC1` (relative stereo), the inhibition constant Ki – broadly, a dissociation constant, usually derived from enzyme kinetics or from competition with a known ligand – in data set [5] was 10.2 nM; in data set [6], 41.8 nM.

`O[C@H]1CCCC[C@@H]1N1CCN(CCCc2cccc(Br)c2)CC1` (relative stereo): the inhibition constant Ki was determined as 7.7 nM in [5] and 22.2 nM in [6].

Take `O[C@H]1CCCC[C@@H]1N1CCN(CCc2cccc(Br)c2)CC1` (relative stereo): the figures for the Ki in [5] and in [6] were 17.2 nM and 25.1 nM, respectively.

With `O[C@H]1CCCC[C@@H]1N1CCN(CCCc2ccc(Br)cc2)CC1` (relative stereo), the values for the Ki in data set [5] and in [6] were 4.4 nM and 26 nM, respectively.

Regarding `O[C@H]1CCCC[C@@H]1N1CCN(CCCc2ccc([125I])cc2)CC1` (relative stereo), the Drug uptake result in [1], in [2], in [3] and in data set [4] was “Active” throughout.

With `O[C@H]1CCC[C@@H]1N1CCN(CCc2cccc(I)c2)CC1` (relative stereo), the Ki in data set [5] was found to be 7.9 nM; in data set [6], 73.6 nM.

Take `O[C@H]1CCC[C@@H]1N1CCN(CCCc2cccc([125I])c2)CC1` (relative stereo): the remaining at 24 h in data set [7] turned out to be 94.8%; in data set [13] it was 96.3%. Besides, in [8], the remaining at 1 h was 96.5%. The Drug uptake result in data set [9], in data set [10], in data set [11], in data set [14] and in [3] was “Active” throughout. The logD – broadly, the decadic logarithm of the distribution of all forms, ionised or not, between an organic phase and buffer at a given pH – in [12] was 2.5.

Take `O[C@H]1CCC[C@@H]1N1CCN(CCCc2cccc(I)c2)CC1` (relative stereo): the Ki turned out to be 14.6 nM in data set [5] and 16.9 nM in [6].

Turning to `O[C@H]1CCC[C@@H]1N1CCN(CCc2cccc([123I])c2)CC1` (relative stereo), the Drug uptake entry in [15], in [16] and in [17] was “Active” throughout.

As for `O[C@H]1CCC[C@@H]1N1CCN(CCc2cccc([125I])c2)CC1` (relative stereo), the values for the remaining at 24 h in data set [7] and in [13] were 81.3% and 96.9%, respectively. In addition, in data set [8], the remaining at 1 h was 95.6%. Besides, the Drug uptake result in data set [9], in [10], in data set [11], in data set [14] and in data set [3] was “Active” throughout. The logD in data set [12] stood at 2.08.

Turning to `O[C@H]1CCC[C@@H]1N1CCN(CCCc2ccccc2Br)CC1` (relative stereo), the Ki in data set [5] amounted to 37.1 nM; in [6], 116 nM.

For the molecule `O[C@H]1CCCC[C@@H]1N1CCN(CCc2ccc(Br)cc2)CC1` (relative stereo), the figures for the Ki in data set [5] and in [6] were 9.8 nM and 44.5 nM, respectively.

Turning to `O[C@H]1CCC[C@@H]1N1CCN(CCCc2cccc([123I])c2)CC1` (relative stereo), the Drug uptake entry in data set [18], in [19] and in [20] was “Active” in each case.

Turning to `O[C@H]1CCCC[C@@H]1N1CCN(CCCc2ccccc2Br)CC1` (relative stereo), the Ki in [5] was 19.4 nM; in data set [6], 32.5 nM.

`O[C@H]1CCC[C@@H]1N1CCN(CCCc2cccc(Br)c2)CC1` (relative stereo): the Ki was determined as 4.8 nM in [5] and 8.1 nM in [6].

Turning to `O[C@H]1CCC[C@@H]1N1CCN(CCc2ccccc2Br)CC1` (relative stereo), the Ki in [5] came to 21.5 nM; in [6], 371 nM.

With `O[C@H]1CCC[C@@H]1N1CCN(CCc2cccc(Br)c2)CC1` (relative stereo), the figures for the Ki in [5] and in [6] were 12.4 nM and 138 nM, respectively.

Turning to `O[C@H]1CCC[C@@H]1N1CCN(CCCc2ccc(Br)cc2)CC1` (relative stereo), the results for the inhibitory constant (Ki) in [5] and in data set [6] were 8.1 nM and 12.6 nM, respectively.

With `O[C@H]1CCC[C@@H]1N1CCN(CCc2ccc(Br)cc2)CC1` (relative stereo), the results for the Ki in data set [5] and in data set [6] were 9.9 nM and 148 nM, respectively.
